Measured values reported in ChEMBL document CHEMBL1148489, “Synthesis and structure-activity relationships of 1-arylmethyl-5-aryl-6-methyluracils as potent gonadotropin-releasing hormone receptor antagonists” (J Med Chem, 2004).
One block for each compound: values may come before it.

Tests used:
[1] = target: T1, Gonadotropin-releasing hormone receptor (Homo sapiens, UniProt P30968); test: Binding affinity evaluated by the ability to inhibit des-Gly10[125I]Tyr5,D-Leu6,NMeLeu7,Pro9-NEt]- Gonadotropin-releasing hormone binding to cloned human Gonadotropin-releasing hormone receptor expressed in HEK293 cells; format: cell-based
T1 sequence (P30968 whole entry): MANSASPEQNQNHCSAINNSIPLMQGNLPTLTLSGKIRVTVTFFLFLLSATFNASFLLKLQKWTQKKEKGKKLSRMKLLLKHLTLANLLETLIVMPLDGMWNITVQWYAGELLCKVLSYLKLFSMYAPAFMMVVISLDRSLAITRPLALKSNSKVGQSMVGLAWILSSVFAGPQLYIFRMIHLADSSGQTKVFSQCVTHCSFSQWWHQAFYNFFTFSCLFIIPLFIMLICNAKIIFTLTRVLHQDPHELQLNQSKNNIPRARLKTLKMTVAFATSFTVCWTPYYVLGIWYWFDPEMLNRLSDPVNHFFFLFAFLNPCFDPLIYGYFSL

[2] = target: T1, Gonadotropin-releasing hormone receptor; test: In vitro inhibition of [Ca2+] influx in RBL cells expressing Gonadotropin-releasing hormone receptor; format: functional, cell-based
In short: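 RBL cells stably expressing full-length human GnRH receptor, attached overnight and loaded with 2 μM Fluo-4 for 1 h at 37 °C. Cells washed, then preincubated 1 min with increasing compound before 5 nM GnRH stimulation. Ca2+ flux read as fluorescence on FLIPR; IC50 derived.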

[3] = target: T2, Gonadotropin-releasing hormone receptor (Rattus norvegicus, UniProt P30969); test: In vivo inhibition of rat Gonadotropin-releasing hormone receptor; format: organism-based
T2 sequence (P30969 whole entry): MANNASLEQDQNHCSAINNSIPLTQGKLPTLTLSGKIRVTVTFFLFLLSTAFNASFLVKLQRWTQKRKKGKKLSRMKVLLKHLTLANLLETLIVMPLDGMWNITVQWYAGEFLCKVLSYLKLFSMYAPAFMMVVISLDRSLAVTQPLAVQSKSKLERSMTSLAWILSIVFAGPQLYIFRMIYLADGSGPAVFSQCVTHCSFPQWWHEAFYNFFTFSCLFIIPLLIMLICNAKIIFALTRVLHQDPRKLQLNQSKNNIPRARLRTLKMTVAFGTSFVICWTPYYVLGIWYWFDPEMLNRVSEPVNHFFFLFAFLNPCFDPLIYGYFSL

[4] = Half life was determined; format: ADME, organism-based; conditions: mouse, in vivo
In short: (§1)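 Terminal blood at preset times, composite sampling, plus hepatic portal vein samples under isoflurane. Plasma flash-frozen; LLOQ 5 ng/mL. Parameters from a noncompartmental model.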

[5] = Clearance value was determined; format: ADME, organism-based; conditions: mouse, in vivo; in short: as §1
Mus musculus = test: AUC value was determined after oral administration; format: ADME, organism-based, Plasma; conditions: in vivo; in short: as §1
[6] = Oral bioavailability in mouse; format: ADME, organism-based; conditions: in vivo; in short: as §1
[7] = target: T2, Gonadotropin-releasing hormone receptor; test: In vivo inhibition of rat Gonadotropin releasing hormone receptor; format: organism-based

- Ki [1]: 110 nM
Structure (SMILES): Cc1c(-c2ccc(C(C)C)cc2)c(=O)n(CCN(C)CCc2ccccn2)c(=O)n1Cc1c(F)cccc1F

- Ki [1]: 4800 nM
Structure (SMILES): COc1ccc(-c2c(C)n(Cc3c(F)cccc3F)c(=O)n(CCN(C)CCc3ccccn3)c2=O)cc1OC

- Ki [1]: 15 nM
- IC50 [2]: 27 nM
- Ki [3]: 4.9 µM
Structure (SMILES): CCc1ccc(CN[C@@H](C)Cn2c(=O)c(-c3cccc(OC)c3F)c(C)n(Cc3c(F)cccc3F)c2=O)o1

- Ki [1]: 120 nM
Structure (SMILES): CSc1ccc(-c2c(C)n(Cc3c(F)cccc3F)c(=O)n(CCN(C)CCc3ccccn3)c2=O)cc1

- Ki [1]: 370 nM
Structure (SMILES): Cc1c(-c2cccc(Cl)c2)c(=O)n(CCN(C)CCc2ccccn2)c(=O)n1Cc1c(F)cccc1F

- half-life [4]: 36 min
- clearance [5]: 70.7 mL/min/kg
- AUC (Mus musculus): 57 ng·h/mL
- bioavailability [6]: 2.2%
Structure (SMILES): COc1cccc(-c2c(C)n(Cc3c(F)cccc3F)c(=O)n(C[C@H](C)NC3CCCC3)c2=O)c1F

- Ki [1]: 10800 nM
Structure (SMILES): COc1cc(-c2c(C)n(Cc3c(F)cccc3F)c(=O)n(CCN(C)CCc3ccccn3)c2=O)cc(OC)c1OC

- Ki [1]: 460 nM
Structure (SMILES): Cc1c(-c2ccc3ccccc3c2)c(=O)n(CCN(C)CCc2ccccn2)c(=O)n1Cc1c(F)cccc1F

- Ki [1]: 170 nM
Structure (SMILES): Cc1c(-c2ccc3oc4ccccc4c3c2)c(=O)n(CCN(C)CCc2ccccn2)c(=O)n1Cc1c(F)cccc1F

- Ki [1]: 1500 nM
Structure (SMILES): COCc1cccc(-c2c(C)n(Cc3c(F)cccc3F)c(=O)n(CCN(C)CCc3ccccn3)c2=O)c1

- Ki [1]: 220 nM
Structure (SMILES): Cc1ccc(-c2c(C)n(Cc3c(F)cccc3F)c(=O)n(CCN(C)CCc3ccccn3)c2=O)cc1

- Ki [1]: 340 nM
Structure (SMILES): C=Cc1ccc(-c2c(C)n(Cc3c(F)cccc3F)c(=O)n(CCN(C)CCc3ccccn3)c2=O)cc1

- Ki [1]: 25 nM
- IC50 [2]: 38 nM
- Ki [3]: 25 µM
Structure (SMILES): COc1cccc(-c2c(C)n(Cc3c(F)cccc3F)c(=O)n(C[C@H](C)NCc3ccccc3)c2=O)c1F

- Ki [1]: 470 nM
Structure (SMILES): Cc1c(-c2ccc3c(c2)OC(F)(F)O3)c(=O)n(CCN(C)CCc2ccccn2)c(=O)n1Cc1c(F)cccc1F

- half-life [4]: 24 min
- clearance [5]: 120 mL/min/kg
- AUC (Mus musculus): 23 ng·h/mL
- bioavailability [6]: 1.6%
Structure (SMILES): COc1cccc(-c2c(C)n(Cc3c(F)cccc3F)c(=O)n(CCN(C)CCc3ccccn3)c2=O)c1

- Ki [1]: 240 nM
Structure (SMILES): Cc1c(-c2cccc(C(C)C)c2)c(=O)n(CCN(C)CCc2ccccn2)c(=O)n1Cc1c(F)cccc1F

- Ki [1]: 81 nM
Structure (SMILES): Cc1c(-c2ccccc2F)c(=O)n(CCN(C)CCc2ccccn2)c(=O)n1Cc1c(F)cccc1F

- half-life [4]: 54 min
- clearance [5]: 129 mL/min/kg
- AUC (Mus musculus): 110 ng·h/mL
- bioavailability [6]: 8.2%
Structure (SMILES): CCC(CC)N[C@@H](C)Cn1c(=O)c(-c2cccc(OC)c2F)c(C)n(Cc2c(F)cccc2F)c1=O

- half-life [4]: 78 min
- Ki [1]: 13 nM
- clearance [5]: 97.3 mL/min/kg
- IC50 [2]: 6.1 nM
- Ki [7]: 10 µM
- AUC (Mus musculus): 104 ng·h/mL
- bioavailability [6]: 6%
Structure (SMILES): COc1cccc(-c2c(C)n(Cc3c(F)cccc3F)c(=O)n(C[C@@H](C)NCc3nccs3)c2=O)c1F

- Ki [1]: 680 nM
Structure (SMILES): CCOc1ccc(-c2c(C)n(Cc3c(F)cccc3F)c(=O)n(CCN(C)CCc3ccccn3)c2=O)cc1

- Ki [1]: 7 nM
Structure (SMILES): COc1cccc(-c2c(C)n(Cc3c(F)cccc3F)c(=O)n([C@H](C)CNCc3ccccc3C)c2=O)c1F

- Ki [1]: 4 nM
- IC50 [2]: 4 nM
- Ki [3]: 3.2 µM
Structure (SMILES): COc1cccc(-c2c(C)n(Cc3c(F)cccc3F)c(=O)n(C[C@H](C)NCc3sccc3C)c2=O)c1F

- Ki [1]: 3 nM
Structure (SMILES): COc1cccc(-c2c(C)n(Cc3c(F)cccc3F)c(=O)n(CCN(C)CCc3ccccn3)c2=O)c1F

- Ki [1]: 1200 nM
Structure (SMILES): Cc1c(-c2cccc(F)c2)c(=O)n(CCN(C)CCc2ccccn2)c(=O)n1Cc1c(F)cccc1F

- Ki [1]: 1400 nM
Structure (SMILES): COCc1ccc(-c2c(C)n(Cc3c(F)cccc3F)c(=O)n(CCN(C)CCc3ccccn3)c2=O)cc1
